Results as given in ChEMBL document CHEMBL1123594, “Antiradiation compounds. 20. 1-Methylquinolinium(and pyridinium)-2-dithioacetic acid derivatives” (J Med Chem, 1987).

Tests used:
Mus musculus [1] = assay: Percent survival was determined over a period of 30 days after intraperitoneal administration of a dose of 4.7 mg/kg in mice; assay type: functional; details: ip, 720 h
In short: (§1)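 Female C57 B16 mice (18-20 g), groups of 10, dosed ip in water or 10-20% aqueous ethanol (sometimes with Klucel or a Tween). Whole-body 1000-rad γ-irradiation 30 min after dosing. Survival was followed over 30 days, and animals alive beyond 30 days were counted as protected. Testing was done at Walter Reed Army Institute of Research.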

Mus musculus [2] = assay: Percent survival was determined over a period of 30 days after intraperitoneal administration of a dose of 9.4 mg/kg in mice; assay type: functional; details: ip, 720 h; in short: as §1
[3] = Toxic dose was determined after (ip) administration of a dose of 9.4 mg/kg in mice at 1000-rad-gamma-radiation for 30 mins; assay type: toxicity, organism-based; set-up: dose 9.4 mg/kg; details: mouse, in vivo
In short: (§2)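 Drug-toxicity deaths were counted within the radioprotection groups: 10 female C57 B16 mice, dosed by the route stated, then given whole-body 1000-rad γ-irradiation 30 min later. Deaths attributed to compound toxicity occurred before day 5 and were scored separately from the 30-day survival count.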

Mus musculus [4] = assay: Percent survival was determined over a period of 30 days after intraperitoneal administration of a dose of 18.8 mg/kg in mice; assay type: functional; details: ip, 720 h; in short: as §1
Mus musculus [5] = assay: Percent survival was determined over a period of 30 days after intraperitoneal administration of a dose of 37.5 mg/kg in mice; assay type: functional; details: ip, 720 h; in short: as §1
[6] = Toxic dose was determined after (ip) administration of a dose of 37.5 mg/kg in mice at 1000-rad-gamma-radiation for 30 mins; assay type: toxicity, organism-based; set-up: dose 37.5 mg/kg; details: mouse, in vivo; in short: as §2
Mus musculus [7] = assay: Percent survival was determined over a period of 30 days after intraperitoneal administration of a dose of 2.3 mg/kg in mice; assay type: functional; details: ip, 720 h; in short: as §1
Mus musculus [8] = assay: Percent protective effect was determined in mice using 1000 rads for 30 min after administration of 25 mg/kg; assay type: functional
Mus musculus [9] = assay: Percent survival was determined over a period of 30 days after intraperitoneal administration of a dose of 75 mg/kg in mice; assay type: functional; details: for survival at 75 mg/kg: Mus musculus, ip, 720 h; in short: as §1
Mus musculus [10] = assay: Percent survival was determined over a period of 30 days after oral administration of a dose of 150 mg/kg in mice; assay type: functional; details: 720 h
In short: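 Female C57 B16 mice (18-20 g), groups of 10, dosed orally. Whole-body 1000-rad γ-irradiation 30 min after dosing. Percent survival was scored over 30 days, with mice surviving beyond 30 days counted as protected.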

[11] = Toxic dose was determined after (po) administration of a dose of 300 mg/kg in mice at 1000-rad-gamma-radiation for 30 mins; assay type: toxicity, organism-based; set-up: dose 300 mg/kg; details: mouse, in vivo; in short: as §2
[12] = Toxic dose was determined after (ip) administration of a dose of 150 mg/kg in mice at 1000-rad-gamma-radiation for 30 mins; assay type: toxicity, organism-based; set-up: dose 150 mg/kg; details: mouse, in vivo; in short: as §2
Mus musculus [13] = assay: Percent survival was determined over a period of 30 days after intraperitoneal administration of a dose of 150 mg/kg in mice; assay type: functional; details: ip, 720 h; in short: as §1
[14] = Toxic dose was determined after (ip) administration of a dose of 18.8 mg/kg in mice at 1000-rad-gamma-radiation for 30 mins; assay type: toxicity, organism-based; set-up: dose 18.8 mg/kg; details: mouse, in vivo; in short: as §2
[15] = Toxic dose was determined after (ip) administration of a dose of 75 mg/kg in mice at 1000-rad-gamma-radiation for 30 mins; assay type: toxicity, organism-based; set-up: dose 75 mg/kg; details: mouse, in vivo; in short: as §2
Mus musculus [16] = organism: Mus musculus; assay: Percent protective effect was determined in mice using 825 rads for 30 min; assay type: functional
Mus musculus [17] = assay: Percent survival was determined over a period of 30 days after intraperitoneal administration of a dose of 1.2 mg/kg in mice; assay type: functional; details: ip, 720 h; in short: as §1
[18] = Toxic dose was determined after (ip) administration of a dose of 4.7 mg/kg in mice at 1000-rad-gamma-radiation for 30 mins; assay type: toxicity, organism-based; set-up: dose 4.7 mg/kg; details: mouse, in vivo; in short: as §2
Mus musculus [19] = assay: Percent protective effect was determined in mice using 825 rads for 30 min after administration of 120 mg/kg; assay type: functional

For CCSC(=Cc1cccc[n+]1C)SCC.[I-], the survival at 4.7 mg/kg (Mus musculus [1]) was 0%, the survival at 9.4 mg/kg (Mus musculus [2]) was 20% and the LD50 at 0.5 h [3] was 20 mg/kg.

Work on COCCN/C(=C/c1ccc2ccccc2[n+]1C)SC.[I-] yielded a survival at 18.8 mg/kg (Mus musculus [4]) of 0%, a survival at 37.5 mg/kg (Mus musculus [5]) of 0% and a survival at 9.4 mg/kg (Mus musculus [2]) of 0%. It also gave an LD50 at 0.5 h [6] of 50 mg/kg.

Compound CS/C(=C\c1ccc2ccccc2[n+]1C)N1CCN(CCCO)CC1.[I-] has a survival at 2.3 mg/kg (Mus musculus [7]) of 0%, a survival at 4.7 mg/kg (Mus musculus [1]) of 0% and a survival at 9.4 mg/kg (Mus musculus [2]) of 30%. The LD50 at 0.5 h [3] was > 10 mg/kg.

For N#CC(C#N)=C([S-])[S-].[Zn+2], the Protective effect (Mus musculus [8]) was <25%.

For CSC(=Cc1ccc2ccccc2[n+]1C)SC.[I-], the survival at 37.5 mg/kg (Mus musculus [5]) was 0%, the Survival (Mus musculus [9]; 75 mg/kg) was 0% and the survival at 150 mg/kg (Mus musculus [10]) was 10%. For the same compound, the LD50 at 0.5 h [11] was > 300 mg/kg, the LD50 at 0.5 h [12] was 300 mg/kg and the survival at 150 mg/kg (Mus musculus [13]) was 60%.

CSC(=Cc1cccc[n+]1C)SC.[I-] showed a survival at 18.8 mg/kg (Mus musculus [4]) of 50%, a survival at 4.7 mg/kg (Mus musculus [1]) of 0% and a survival at 9.4 mg/kg (Mus musculus [2]) of 0%. The LD50 at 0.5 h [14] was 30 mg/kg.

CN(C)CCNC(=Cc1ccc2ccccc2[n+]1C)NCCN(C)C.[I-] showed a survival at 18.8 mg/kg (Mus musculus [4]) of 0%, a survival at 37.5 mg/kg (Mus musculus [5]) of 0% and a survival at 75 mg/kg (Mus musculus [9]) of 0%. For the same compound, the LD50 at 0.5 h [15] was 90 mg/kg.

In the case of NC(=O)c1ccc[n+](CC(=S)[S-])c1, the Protective effect (Mus musculus [16]) is reported as >45%.

With CSC(=Cc1c2ccccc2cc[n+]1C)SC.[I-] the survival at 2.3 mg/kg (Mus musculus [7]) was 0%, the survival at 4.7 mg/kg (Mus musculus [1]) was 0% and the survival at 9.4 mg/kg (Mus musculus [2]) was 20%. It also gave an LD50 at 0.5 h [3] of 15 mg/kg.

Compound CS/C(=C\c1ccc2ccccc2[n+]1C)NCCCO.[I-] has a survival at 18.8 mg/kg (Mus musculus [4]) of 0%, a survival at 37.5 mg/kg (Mus musculus [5]) of 0% and a survival at 9.4 mg/kg (Mus musculus [2]) of 0%. The LD50 at 0.5 h [6] was 50 mg/kg.

For CSC(=Cc1cccc(C=C(SC)SC)[n+]1C)SC.[I-], the survival at 2.3 mg/kg (Mus musculus [7]) was 10%, the survival at 4.7 mg/kg (Mus musculus [1]) was 10% and the survival at 9.4 mg/kg (Mus musculus [2]) was 30%. The LD50 at 0.5 h [3] was 25 mg/kg.

With CCCCCCSC(=Cc1cccc[n+]1C)SCCCCCC.[I-] the survival at 1.2 mg/kg (Mus musculus [17]) was 0%, the survival at 2.3 mg/kg (Mus musculus [7]) was 0% and the survival at 4.7 mg/kg (Mus musculus [1]) was 0%. The LD50 at 0.5 h [18] was 5 mg/kg.

With Cc1ccc2c(ccc(CC(=S)[S-])[n+]2C)c1 the survival at 37.5 mg/kg (Mus musculus [5]) was 10%, the survival at 75 mg/kg (Mus musculus [9]) was 20% and the LD50 at 0.5 h [12] was 225 mg/kg. The survival at 150 mg/kg (Mus musculus [13]) was 10%.

For N#CC(C(=O)c1ccccc1)=C([S-])[S-].[K+].[K+], the Protective effect (Mus musculus [19]) was 17%.

With CS/C(=C\c1cccc[n+]1C)N1CCN(C)CC1.[I-] the survival at 18.8 mg/kg (Mus musculus [4]) was 10%, the survival at 4.7 mg/kg (Mus musculus [1]) was 0% and the survival at 9.4 mg/kg (Mus musculus [2]) was 0%. It also gave an LD50 at 0.5 h [14] of 60 mg/kg.
